Measured values from ChEMBL document CHEMBL3351648, “Synthesis and pharmacological evaluation of 6-aminonicotinic acid analogues as novel GABA(A) receptor agonists” (Eur J Med Chem, 2014).
Calls of active or inactive are those of the source. The rule behind the calls is not given here.

Tests used:
[1] = molecular target: GABA-A receptor; anion channel; assay: Displacement of [3H]muscimol from GABAA receptor in SPRD rat brain synaptic membranes by scintillation counting method; type: cell membranes
Outline: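 Rat synaptic membranes were thawed, homogenized in ice-cold 50 mM Tris-HCl pH 7.4, and spun at 48,000g for 10 min at 4 °C, with the wash repeated four times. Incubation was with 5 nM [3H]muscimol (final) and varying test concentrations for 60 min at 0 °C, then GF/C filtration and scintillation counting.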

[2] = Dissociation constant, pKa of the compound by diode array detector method; type: physicochemical
Outline: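 pKa was determined by titration in methanol cosolvent at 23–48%, with three titrations per compound. An in-line diode-array detector recorded UV-Vis spectra, and the titration was mapped against the spectra of the protonated and unprotonated species.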

[3] = molecular target: T1, Gamma-aminobutyric acid receptor subunit rho-1 (Homo sapiens, UniProt P24046); assay: Agonist activity at human GABAA rho1 expressed in tsA-201cells by FLIPR membrane potential blue assay
T1 sequence (P24046 whole entry): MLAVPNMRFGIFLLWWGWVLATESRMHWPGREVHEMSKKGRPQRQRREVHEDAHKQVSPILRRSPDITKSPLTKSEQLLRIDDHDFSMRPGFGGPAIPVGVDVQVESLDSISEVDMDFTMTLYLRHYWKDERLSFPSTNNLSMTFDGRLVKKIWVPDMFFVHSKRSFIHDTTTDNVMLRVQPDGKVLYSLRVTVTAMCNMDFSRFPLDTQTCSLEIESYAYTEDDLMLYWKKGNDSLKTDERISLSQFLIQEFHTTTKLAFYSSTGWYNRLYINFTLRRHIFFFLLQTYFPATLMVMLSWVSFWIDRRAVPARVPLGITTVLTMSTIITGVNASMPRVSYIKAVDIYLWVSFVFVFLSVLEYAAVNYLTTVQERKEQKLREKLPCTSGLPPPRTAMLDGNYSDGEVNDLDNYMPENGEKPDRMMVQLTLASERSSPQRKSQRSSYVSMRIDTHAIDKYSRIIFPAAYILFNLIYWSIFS
Outline: (§1)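 tsA201 cells (8×10^5 per 6 cm dish) were transfected with α1, α2, α3 or α5 plus β2 and γ2S cDNAs (1:1:3), or with ρ1 alone. Next day cells were replated into poly-D-lysine 96-well plates. After 16–24 h they were washed with Krebs buffer pH 7.4, given membrane-potential dye, held 30 min at 37 °C, and read at 560 nm emission. Concentration-response curves used ΔFU before versus after agonist; duplicates were run ≥3 times.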

[4] = molecular target: T2, GABA-A receptor; alpha-1/beta-2/gamma-2 (Homo sapiens, UniProt P14867+P18507+P47870); assay: (§2) Agonist activity at human GABAAalpha1beta2gamma2S receptor expressed in tsA-201cells by FLIPR membrane potential blue assay; outline: as §1
T2 sequence (P14867 whole entry): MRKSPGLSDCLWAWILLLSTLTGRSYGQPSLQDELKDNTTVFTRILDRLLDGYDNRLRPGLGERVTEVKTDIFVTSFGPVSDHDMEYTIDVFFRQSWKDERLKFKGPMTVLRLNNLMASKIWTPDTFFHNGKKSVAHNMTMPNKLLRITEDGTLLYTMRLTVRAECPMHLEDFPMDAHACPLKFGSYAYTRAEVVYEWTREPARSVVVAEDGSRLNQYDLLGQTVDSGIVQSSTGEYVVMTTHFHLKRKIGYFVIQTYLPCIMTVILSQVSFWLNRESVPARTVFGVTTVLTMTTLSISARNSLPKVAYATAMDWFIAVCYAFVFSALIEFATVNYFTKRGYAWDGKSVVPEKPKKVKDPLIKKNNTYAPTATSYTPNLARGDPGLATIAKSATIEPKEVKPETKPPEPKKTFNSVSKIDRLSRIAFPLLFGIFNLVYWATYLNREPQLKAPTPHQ
T2 sequence (P47870 whole entry): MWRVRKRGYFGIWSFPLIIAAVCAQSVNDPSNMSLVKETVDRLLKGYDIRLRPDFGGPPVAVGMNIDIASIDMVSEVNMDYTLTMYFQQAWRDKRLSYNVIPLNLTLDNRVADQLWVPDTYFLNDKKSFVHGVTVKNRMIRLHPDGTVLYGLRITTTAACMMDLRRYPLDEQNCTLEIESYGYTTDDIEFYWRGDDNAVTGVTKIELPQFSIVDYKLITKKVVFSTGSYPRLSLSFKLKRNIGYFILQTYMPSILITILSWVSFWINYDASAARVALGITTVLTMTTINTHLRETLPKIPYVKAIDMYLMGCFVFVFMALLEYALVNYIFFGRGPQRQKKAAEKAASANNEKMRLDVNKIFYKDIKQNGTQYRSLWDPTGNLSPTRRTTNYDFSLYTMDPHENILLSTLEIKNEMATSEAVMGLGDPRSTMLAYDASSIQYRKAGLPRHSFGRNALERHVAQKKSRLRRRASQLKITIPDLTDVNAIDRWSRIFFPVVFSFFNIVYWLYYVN
T2 sequence (P18507 whole entry): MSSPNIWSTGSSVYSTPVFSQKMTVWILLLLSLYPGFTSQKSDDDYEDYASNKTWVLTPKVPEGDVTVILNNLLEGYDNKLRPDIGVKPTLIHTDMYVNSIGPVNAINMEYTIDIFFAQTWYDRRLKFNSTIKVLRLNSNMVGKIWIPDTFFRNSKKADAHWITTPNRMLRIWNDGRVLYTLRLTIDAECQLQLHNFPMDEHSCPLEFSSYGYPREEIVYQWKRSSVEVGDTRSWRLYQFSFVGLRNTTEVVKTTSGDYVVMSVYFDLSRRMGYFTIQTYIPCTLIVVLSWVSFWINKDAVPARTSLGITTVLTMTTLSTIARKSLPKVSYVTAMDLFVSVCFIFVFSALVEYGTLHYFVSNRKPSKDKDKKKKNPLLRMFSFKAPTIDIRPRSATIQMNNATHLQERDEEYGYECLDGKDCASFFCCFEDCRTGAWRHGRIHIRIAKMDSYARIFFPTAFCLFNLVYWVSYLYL

[5] = molecular target: T3, GABA-A receptor; alpha-1/beta-2/gamma-2 (Homo sapiens, UniProt P14867+P47870+P18507); assay: as §2; conditions: tsa-201; outline: as §1
T3 sequence (P14867 whole entry): T2 sequence (P14867 whole entry)
T3 sequence (P47870 whole entry): T2 sequence (P47870 whole entry)
T3 sequence (P18507 whole entry): T2 sequence (P18507 whole entry)

[6] = molecular target: GABA-A receptor; alpha-1/beta-2/gamma-2 (Homo sapiens) (UniProt P14867+P47870+P18507); assay: Agonist activity at human GABAAalpha1beta2gamma2S receptor expressed in tsA-201cells at 1 mM by FLIPR membrane potential blue assay; type: cell-based
Outline: (§3)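 Transfected tsA201 cells (α1β2γ2S or ρ1) were loaded with membrane-potential dye in Krebs buffer pH 7.4 for 30 min at 37 °C. Compound was applied at a single 1 mM concentration. Response was read as fluorescence change at 560 nm emission before versus after addition, in duplicate on ≥3 occasions.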

[7] = molecular target: GABA A receptor alpha-2/beta-2/gamma-2 (Homo sapiens) (UniProt P47870+P18507+P47869); assay: Agonist activity at human GABAAalpha2beta2gamma2S receptor expressed in tsA-201cells by FLIPR membrane potential blue assay relative to GABA
[8] = Agonist activity at human GABAAalpha5beta2gamma2S receptor expressed in tsA-201cells by FLIPR membrane potential blue assay; type: cell membranes
[9] = system: tsA-201; assay: Agonist activity at human GABAAalpha5beta2gamma2S receptor expressed in tsA-201cells by FLIPR membrane potential blue assay relative to GABA
[10] = molecular target: T4, GABA A receptor alpha-3/beta-2/gamma-2 (Homo sapiens, UniProt P18507+P34903+P47870); assay: Agonist activity at human GABAAalpha3beta2gamma2S receptor expressed in tsA-201cells by FLIPR membrane potential blue assay; outline: as §1
T4 sequence (P47870 whole entry): T2 sequence (P47870 whole entry)
T4 sequence (P18507 whole entry): T2 sequence (P18507 whole entry)
T4 sequence (P34903 whole entry): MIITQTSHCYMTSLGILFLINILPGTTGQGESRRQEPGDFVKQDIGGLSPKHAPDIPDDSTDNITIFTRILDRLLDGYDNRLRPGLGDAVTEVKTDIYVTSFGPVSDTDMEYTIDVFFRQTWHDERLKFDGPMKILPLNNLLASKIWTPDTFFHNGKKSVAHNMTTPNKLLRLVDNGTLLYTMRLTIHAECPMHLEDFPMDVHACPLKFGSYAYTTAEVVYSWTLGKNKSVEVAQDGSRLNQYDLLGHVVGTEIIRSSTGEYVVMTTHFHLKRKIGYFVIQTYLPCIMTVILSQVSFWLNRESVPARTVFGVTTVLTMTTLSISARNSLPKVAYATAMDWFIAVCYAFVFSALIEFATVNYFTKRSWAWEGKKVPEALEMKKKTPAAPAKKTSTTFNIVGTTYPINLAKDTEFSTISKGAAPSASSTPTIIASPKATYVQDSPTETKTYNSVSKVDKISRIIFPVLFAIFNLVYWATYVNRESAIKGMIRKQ

[11] = molecular target: GABA A receptor alpha-3/beta-2/gamma-2 (Homo sapiens) (UniProt P47870+P18507+P34903); assay: Agonist activity at human GABAAalpha3beta2gamma2S receptor expressed in tsA-201cells by FLIPR membrane potential blue assay relative to GABA
[12] = molecular target: T1, Gamma-aminobutyric acid receptor subunit rho-1; assay: Agonist activity at human GABAA rho1 expressed in tsA-201cells at 1 mM by FLIPR membrane potential blue assay; type: cell-based; outline: as §3
[13] = molecular target: T1, Gamma-aminobutyric acid receptor subunit rho-1; assay: Agonist activity at human GABAA rho1 expressed in tsA-201cells by FLIPR membrane potential blue assay relative to GABA
[14] = molecular target: T5, GABA A receptor alpha-2/beta-2/gamma-2 (Homo sapiens, UniProt P18507+P47869+P47870); assay: Agonist activity at human GABAAalpha2beta2gamma2S receptor expressed in tsA-201cells by FLIPR membrane potential blue assay; outline: as §1
T5 sequence (P47870 whole entry): T2 sequence (P47870 whole entry)
T5 sequence (P18507 whole entry): T2 sequence (P18507 whole entry)
T5 sequence (P47869 whole entry): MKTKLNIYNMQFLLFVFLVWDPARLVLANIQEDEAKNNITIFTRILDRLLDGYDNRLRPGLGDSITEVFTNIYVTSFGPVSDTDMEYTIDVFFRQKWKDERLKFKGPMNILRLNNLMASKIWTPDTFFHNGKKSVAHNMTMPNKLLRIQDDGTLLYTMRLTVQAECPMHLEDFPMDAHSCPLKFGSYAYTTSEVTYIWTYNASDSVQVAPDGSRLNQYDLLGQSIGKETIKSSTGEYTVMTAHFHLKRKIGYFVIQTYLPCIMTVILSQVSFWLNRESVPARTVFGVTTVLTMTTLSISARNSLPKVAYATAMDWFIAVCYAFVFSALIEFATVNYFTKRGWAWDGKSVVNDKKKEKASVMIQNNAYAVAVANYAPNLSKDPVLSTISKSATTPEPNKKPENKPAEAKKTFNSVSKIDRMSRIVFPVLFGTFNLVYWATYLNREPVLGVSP

Nc1ccc(C(=O)O)c(-c2ccccc2)n1
Ki [1]: > 100 µM

NCc1cc(=O)[nH]o1 [MUSCIMOL]
Ki [1]: 0.006 µM

Nc1ccc(C(=O)O)cn1
Ki [1]: 4.4 µM | pKi [1]: 5.39 | pKa [2]: 6.2 | EC50 ([3]; tsa-201): Active | EC50 ([4]; read-out: EC50): > 300 µM | EC50 ([4]; read-out: pEC50 (converted)): > 316 µM

Nc1cccc(C(=O)O)n1
Ki [1]: > 100 µM

CNc1ccc(C(=O)O)cn1
Ki [1]: > 100 µM

CCCCc1nc(N)ccc1C(=O)O
Ki [1]: 7.1 µM | EC50 ([3]; read-out: EC50): > 1000 µM | pEC50 ([3]; tsa-201): < 3 | pEC50 [5]: < 3 | EC50 ([4]; read-out: EC50): > 1000 µM

Cc1cc(C(=O)O)cnc1N
Ki [1]: > 100 µM

Nc1ncccc1C(=O)O
Ki [1]: > 100 µM

Nc1cc(CC(=O)O)ccn1
Ki [1]: 73 µM

CCCCc1cc(N)ncc1C(=O)O
Ki [1]: 24 µM | EC50 ([3]; read-out: EC50): > 1000 µM | pEC50 ([3]; tsa-201): < 3 | pEC50 [5]: < 3 | EC50 ([4]; read-out: EC50): > 1000 µM

Nc1cc(-c2ccccc2)c(C(=O)O)cn1
Ki [1]: > 100 µM

O=C(O)C1CN=CNC1 (stereo not given)
Ki [1]: 5.3 µM | pKi [1]: 5.29 | pKa [2]: 12.2 | Rmax [6]: 25% | EC50 [5]: Active

Nc1ncc(C(=O)O)cc1I
Ki [1]: > 100 µM

Nc1cccc(CC(=O)O)n1
Ki [1]: > 100 µM

O=C(O)C1CCNCC1 [ISONIPECOTIC ACID]
Ki [1]: 0.51 µM | Rmax [6]: 66% | Rmax [7]: 85% | EC50 ([3]; tsa-201): Active | EC50 [8]: 2.8 µM | pEC50 [8]: 5.54 | Rmax [9]: 115% | EC50 [10]: 17 µM | EC50 [5]: Active | Rmax [11]: 85% | Activity [12]: Active | Rmax [13]: inactive | EC50 [14]: 24 µM

Nc1ncccc1CC(=O)O
Ki [1]: > 100 µM
